Results published in ChEMBL document CHEMBL4007444, “Development of New Benzenesulfonamides As Potent and Selective Nav1.7 Inhibitors for the Treatment of Pain” (J Med Chem, 2017).
Active and inactive are the calls of the source. The rule behind the calls is not given here.

Experiments:
[1] = target: Sodium channel protein type 5 subunit alpha (Homo sapiens, UniProt Q14524); assay: Inhibition of recombinant human Nav1.5 expressed in HEK293 cells assessed as reduction in peak inward current at -50 mV holding potential measured after 600 secs by IonWorks Barracuda patch-clamp assay; type: cell-based
In short: (§1)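 HEK293 cells expressing the channel, measured by population patch clamp on IonWorks Barracuda. External solution (mM): 137 NaCl, 4 KCl, 1 MgCl2, 1.8 CaCl2, 10 HEPES, 10 glucose, pH 7.4. Internal: K-gluconate/KCl, pH 7.2. Compound incubated 600 s between pre- and post-compound reads. Nav1.7: held at -60 mV, 300 ms at -100 mV, then 20 ms test pulse to -20 mV. Nav1.5: held at -40/-50 mV, 300 ms at -100 mV, then step to -10 mV to inactivate.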

[2] = target: T1, Sodium channel protein type 9 subunit alpha (Homo sapiens, UniProt Q15858); assay: Inhibition of recombinant human Nav1.7 expressed in HEK293 cells assessed as reduction in peak inward current at -60 mV holding potential measured after 600 secs by IonWorks Barracuda patch-clamp assay; type: cell-based
In short: as §1, with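 “Barracuda.” for “Barracuda. External solution (mM): 137 NaCl, 4 KCl, 1 MgCl2, 1.8 CaCl2, 10 HEPES, 10 glucose, pH 7.4.”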

Cytochrome P450 3A4 = Cytochrome P450 3A4 (Homo sapiens, UniProt P08684); assay: Inhibition of human CYP3A4 assessed as inhibition of dealkylation
Mus musculus [3] = assay: Antinociceptive activity in CD-1 mouse assessed as reduction in formalin-stimulated paw flinching at 60 mg/kg, po administered 30 mins prior to formalin challenge measured up to 5 mins; type: functional, organism-based
In short: (§2)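 Male CD1 mice, oral dosing (10 mL/kg) of compound or vehicle before formalin; 20 μL of 5% formalin (w/v in saline) injected SC into the dorsal right hind paw, which carried a glued metal band, after 60 min acclimation in an individual chamber. Flinching counted automatically for 45 min: phase I is the first 5 min, phase II is 15-45 min. Mean ± SEM, n=10-14/group, ANOVA with Dunnett's test.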

Mus musculus [4] = assay: Antinociceptive activity in CD-1 mouse assessed as reduction in formalin-stimulated paw flinching at 60 mg/kg, po administered 30 mins prior to formalin challenge measured up to 45 mins; type: functional, organism-based; in short: as §2
Plasma [5] = assay: Free plasma concentration in CD-1 mouse at 60 mg/kg, po measured 60 mins post dosage; conditions: in vivo, 1 h
[6] = target: T1, Sodium channel protein type 9 subunit alpha; assay: Inhibition of recombinant human Nav1.7 expressed in HEK293 cells assessed as reduction in peak inward current at -70 mV holding potential measured after 600 secs by manual patch clamp electrophysiology assay; type: cell-based
In short: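 Whole-cell manual patch clamp of HEK293 cells stably expressing recombinant human Nav1.7, held at -70 mV (partially inactivated state). The pipette solution (mM) was 50 CsCl, 90 CsF, 10 NaF, 2 MgCl₂, 10 EGTA and 10 HEPES, pH 7.2, with electrodes of 1-4 MOhm. Percent inhibition of peak inward current was calculated, and IC50 came from a Hill fit to averaged percent inhibition (mean ± S.E.M.).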

[7] = target: T2, Sodium channel protein type 9 subunit alpha (Mus musculus, UniProt Q62205); assay: Inhibition of recombinant mouse Nav1.7 expressed in HEK293 cells assessed as reduction in peak inward current at -70 mV holding potential measured after 600 secs by manual patch clamp electrophysiology assay; type: cell-based
In short: (§3)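 Whole-cell manual patch clamp of HEK293 cells stably expressing recombinant Nav1.7, holding potential -70 mV (partially inactivated state). Pipette solution (mM): 50 CsCl, 90 CsF, 10 NaF, 2 MgCl2, 10 EGTA, 10 HEPES, pH 7.2; electrode resistance 1-4 MOhm. Percent inhibition of peak inward current; IC50 from a Hill fit to the averaged data; mean ± SEM.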

[8] = target: Sodium channel protein type 9 subunit alpha (Rattus norvegicus, UniProt O08562); assay: Inhibition of rat Nav1.7 assessed as reduction in peak inward current at -70 mV holding potential measured after 600 secs by manual patch clamp electrophysiology assay; in short: as §3
[9] = target: T2, Sodium channel protein type 9 subunit alpha; assay: Inhibition of Nav1.7 in C57BL/6 mouse DRG neurons assessed as reduction in native TTX-S current amplitude by manual patch clamp electrophysiology assay
Mus musculus [10] = assay: Antinociceptive activity in CD-1 mouse assessed as reduction in formalin-stimulated paw flinching at 100 mg/kg, po administered 30 mins prior to formalin challenge measured up to 45 mins; type: functional, organism-based; in short: as §2
[11] = Fraction unbound in CD-1 mouse plasma; type: ADME, cell-free
Plasma [12] = assay: Free plasma concentration in CD-1 mouse at 100 mg/kg, po measured 60 mins post dosage; conditions: in vivo, 1 h
[13] = target: T1, Sodium channel protein type 9 subunit alpha; assay: Inhibition of recombinant human Nav1.7 expressed in HEK293 cells assessed as reduction in peak inward current at -120 mV holding potential by manual whole-cell patch-clamp assay
Mus musculus [14] = assay: Antinociceptive activity in CD-1 mouse assessed as reduction in formalin-stimulated paw flinching at 100 mg/kg, po administered prior to formalin challenge measured up to 5 mins
[15] = Apparent permeability of the compound at pH 5.5 by PAMPA assay; type: physicochemical
[16] = Apparent permeability of the compound at pH 7.4 by PAMPA assay; type: physicochemical
[17] = Plasma concentration in CD-1 mouse at 30 mg/kg, po measured 75 mins post dosage; type: ADME, organism-based
Plasma [18] = assay: Free plasma concentration in CD-1 mouse at 30 mg/kg, po measured 75 mins post dosage; type: ADME, organism-based; conditions: in vivo, 1.25 h
[19] = Drug uptake in CD-1 mouse DRG neurons at 30 mg/kg, po measured 75 mins post dosage; type: ADME, organism-based, DRG neuron; conditions: read-out: Drug uptake
Mus musculus [20] = assay: Antinociceptive activity in CD-1 mouse assessed as reduction in formalin-stimulated paw flinching at 30 mg/kg, po administered 30 mins prior to formalin challenge measured up to 45 mins; type: functional, organism-based; in short: as §2

T2 sequence (Q62205 whole entry): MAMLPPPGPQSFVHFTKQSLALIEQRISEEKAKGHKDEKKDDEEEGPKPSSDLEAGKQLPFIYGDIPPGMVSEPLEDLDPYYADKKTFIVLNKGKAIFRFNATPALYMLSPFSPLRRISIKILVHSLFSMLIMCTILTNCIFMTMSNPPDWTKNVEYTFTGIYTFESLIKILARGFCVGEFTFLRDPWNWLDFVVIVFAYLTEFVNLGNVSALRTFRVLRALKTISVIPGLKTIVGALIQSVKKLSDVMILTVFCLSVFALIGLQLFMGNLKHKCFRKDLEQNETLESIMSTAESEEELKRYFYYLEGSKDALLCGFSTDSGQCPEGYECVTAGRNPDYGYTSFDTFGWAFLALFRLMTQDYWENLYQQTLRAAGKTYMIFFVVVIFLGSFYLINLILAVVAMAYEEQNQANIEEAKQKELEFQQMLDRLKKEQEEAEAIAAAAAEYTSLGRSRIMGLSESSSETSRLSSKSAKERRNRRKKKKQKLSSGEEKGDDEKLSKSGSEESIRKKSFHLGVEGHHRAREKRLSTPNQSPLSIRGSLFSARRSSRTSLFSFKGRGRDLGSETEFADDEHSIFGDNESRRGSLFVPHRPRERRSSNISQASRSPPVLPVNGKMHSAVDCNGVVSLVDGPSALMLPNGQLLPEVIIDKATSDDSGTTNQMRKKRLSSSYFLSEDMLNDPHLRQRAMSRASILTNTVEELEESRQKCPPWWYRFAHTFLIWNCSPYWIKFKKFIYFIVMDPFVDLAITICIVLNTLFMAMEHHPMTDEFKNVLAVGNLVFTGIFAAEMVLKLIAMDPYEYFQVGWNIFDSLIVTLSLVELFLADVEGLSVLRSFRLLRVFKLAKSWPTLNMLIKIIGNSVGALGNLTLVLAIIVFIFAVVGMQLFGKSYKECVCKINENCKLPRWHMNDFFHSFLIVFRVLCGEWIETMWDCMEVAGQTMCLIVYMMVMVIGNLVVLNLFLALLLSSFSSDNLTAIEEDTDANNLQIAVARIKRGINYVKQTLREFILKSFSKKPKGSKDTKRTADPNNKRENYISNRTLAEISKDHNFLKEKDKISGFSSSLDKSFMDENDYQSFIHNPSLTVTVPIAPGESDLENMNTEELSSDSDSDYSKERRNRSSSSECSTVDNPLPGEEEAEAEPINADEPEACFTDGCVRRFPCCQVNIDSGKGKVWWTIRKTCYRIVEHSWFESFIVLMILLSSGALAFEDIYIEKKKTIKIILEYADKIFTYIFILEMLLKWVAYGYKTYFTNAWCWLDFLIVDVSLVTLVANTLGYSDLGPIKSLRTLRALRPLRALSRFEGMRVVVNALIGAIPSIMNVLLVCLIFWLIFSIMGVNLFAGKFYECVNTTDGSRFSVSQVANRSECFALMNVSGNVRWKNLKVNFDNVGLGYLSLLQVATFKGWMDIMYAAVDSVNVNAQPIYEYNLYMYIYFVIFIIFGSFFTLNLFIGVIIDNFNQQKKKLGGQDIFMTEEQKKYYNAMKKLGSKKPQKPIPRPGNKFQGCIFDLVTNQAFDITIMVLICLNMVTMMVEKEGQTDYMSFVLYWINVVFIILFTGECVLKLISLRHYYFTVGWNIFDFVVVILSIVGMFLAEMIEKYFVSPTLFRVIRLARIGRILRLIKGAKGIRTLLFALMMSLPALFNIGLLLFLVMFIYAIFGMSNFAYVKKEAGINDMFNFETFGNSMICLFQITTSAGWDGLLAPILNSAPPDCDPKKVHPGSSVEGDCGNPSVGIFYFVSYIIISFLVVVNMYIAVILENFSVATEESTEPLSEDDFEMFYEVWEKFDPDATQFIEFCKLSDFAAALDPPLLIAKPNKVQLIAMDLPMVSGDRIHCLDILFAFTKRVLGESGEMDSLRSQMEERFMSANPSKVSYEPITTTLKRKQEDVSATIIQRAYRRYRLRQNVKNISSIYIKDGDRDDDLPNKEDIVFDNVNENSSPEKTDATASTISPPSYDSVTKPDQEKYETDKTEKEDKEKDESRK
Chain of Cytochrome P450 3A4 (P08684 whole entry): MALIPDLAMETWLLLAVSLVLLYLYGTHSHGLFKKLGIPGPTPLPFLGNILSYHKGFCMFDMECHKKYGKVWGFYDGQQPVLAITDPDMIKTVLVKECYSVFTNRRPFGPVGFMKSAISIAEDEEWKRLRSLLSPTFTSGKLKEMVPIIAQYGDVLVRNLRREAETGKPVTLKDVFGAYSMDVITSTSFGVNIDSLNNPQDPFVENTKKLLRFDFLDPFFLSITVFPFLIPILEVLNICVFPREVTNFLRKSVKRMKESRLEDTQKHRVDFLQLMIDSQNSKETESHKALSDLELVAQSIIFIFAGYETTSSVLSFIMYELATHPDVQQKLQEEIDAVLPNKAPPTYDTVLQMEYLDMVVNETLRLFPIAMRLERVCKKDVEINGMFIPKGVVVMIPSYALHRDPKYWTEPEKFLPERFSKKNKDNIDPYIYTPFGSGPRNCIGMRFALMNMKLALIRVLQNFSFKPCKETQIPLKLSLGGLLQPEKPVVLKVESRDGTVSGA
T1 sequence (Q15858 whole entry): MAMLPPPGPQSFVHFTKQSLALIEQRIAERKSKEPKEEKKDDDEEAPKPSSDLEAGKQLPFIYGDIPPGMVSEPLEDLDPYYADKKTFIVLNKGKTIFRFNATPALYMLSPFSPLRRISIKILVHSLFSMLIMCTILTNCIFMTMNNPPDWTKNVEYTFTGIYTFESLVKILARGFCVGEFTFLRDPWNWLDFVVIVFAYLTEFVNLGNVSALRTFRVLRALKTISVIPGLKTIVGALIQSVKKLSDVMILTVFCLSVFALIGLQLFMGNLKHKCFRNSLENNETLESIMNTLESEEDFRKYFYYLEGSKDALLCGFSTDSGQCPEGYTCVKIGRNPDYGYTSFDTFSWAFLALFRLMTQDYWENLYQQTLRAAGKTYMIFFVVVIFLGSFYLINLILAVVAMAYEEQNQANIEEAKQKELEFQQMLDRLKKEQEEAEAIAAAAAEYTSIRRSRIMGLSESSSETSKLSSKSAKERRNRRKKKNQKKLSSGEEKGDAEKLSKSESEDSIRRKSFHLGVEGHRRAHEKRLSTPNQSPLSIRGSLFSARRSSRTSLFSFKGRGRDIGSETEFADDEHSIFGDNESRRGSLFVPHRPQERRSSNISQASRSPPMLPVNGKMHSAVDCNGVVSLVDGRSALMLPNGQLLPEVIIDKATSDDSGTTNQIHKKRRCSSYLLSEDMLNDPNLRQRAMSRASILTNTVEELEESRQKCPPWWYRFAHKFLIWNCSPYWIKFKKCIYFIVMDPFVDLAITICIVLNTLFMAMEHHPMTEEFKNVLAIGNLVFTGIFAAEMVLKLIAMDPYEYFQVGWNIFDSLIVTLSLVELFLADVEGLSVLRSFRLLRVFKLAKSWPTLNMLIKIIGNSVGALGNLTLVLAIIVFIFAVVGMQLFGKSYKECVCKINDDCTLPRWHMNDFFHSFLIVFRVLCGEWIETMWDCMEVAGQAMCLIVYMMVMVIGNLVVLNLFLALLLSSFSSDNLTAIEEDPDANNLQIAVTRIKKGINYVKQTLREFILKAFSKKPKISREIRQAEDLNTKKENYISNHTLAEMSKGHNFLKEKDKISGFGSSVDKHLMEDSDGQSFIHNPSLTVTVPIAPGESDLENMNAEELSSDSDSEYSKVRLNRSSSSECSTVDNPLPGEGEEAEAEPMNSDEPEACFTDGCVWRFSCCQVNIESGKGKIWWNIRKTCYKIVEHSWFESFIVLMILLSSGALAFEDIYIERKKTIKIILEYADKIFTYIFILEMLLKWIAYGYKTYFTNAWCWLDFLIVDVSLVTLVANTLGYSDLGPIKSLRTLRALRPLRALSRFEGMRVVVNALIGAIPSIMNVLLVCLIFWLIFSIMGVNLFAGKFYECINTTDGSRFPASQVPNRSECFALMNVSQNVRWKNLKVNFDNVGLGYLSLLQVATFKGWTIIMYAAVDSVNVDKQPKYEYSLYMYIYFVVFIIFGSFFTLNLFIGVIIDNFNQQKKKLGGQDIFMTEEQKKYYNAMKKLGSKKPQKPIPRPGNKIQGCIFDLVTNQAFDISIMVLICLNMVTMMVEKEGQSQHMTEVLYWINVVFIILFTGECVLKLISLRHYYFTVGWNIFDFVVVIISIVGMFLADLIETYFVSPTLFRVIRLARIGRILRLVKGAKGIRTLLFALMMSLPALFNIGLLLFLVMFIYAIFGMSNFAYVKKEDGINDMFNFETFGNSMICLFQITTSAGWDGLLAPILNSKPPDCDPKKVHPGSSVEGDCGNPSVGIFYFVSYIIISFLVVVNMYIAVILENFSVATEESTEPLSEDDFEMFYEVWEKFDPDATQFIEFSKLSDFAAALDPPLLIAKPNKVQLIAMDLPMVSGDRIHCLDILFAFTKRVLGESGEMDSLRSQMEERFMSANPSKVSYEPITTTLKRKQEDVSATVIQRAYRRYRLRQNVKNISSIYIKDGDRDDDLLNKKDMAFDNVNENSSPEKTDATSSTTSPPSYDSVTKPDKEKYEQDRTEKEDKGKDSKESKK

Compound | IC50 [1] | IC50 [2] | also measured
N[C@H]1CC[C@H](CNc2cc(F)c(S(=O)(=O)Nc3nccs3)cc2Cl)CC1 | > 30000 nM |  | 
O=S(=O)(Nc1nccs1)c1cc(Cl)c(NC[C@H]2CCCN(O)C2)cc1F |  | 186 nM | 
N[C@H]1CC[C@@](CCOc2cc(F)c(S(=O)(=O)Nc3ncns3)cc2Cl)(c2ccccc2)CC1 | > 30000 nM |  | 
N[C@H]1CC[C@](CCNc2cc(F)c(S(=O)(=O)Nc3nccs3)cc2Cl)(c2ccccc2)CC1 | > 30000 nM |  | IC50 (Cytochrome P450 3A4): 6700 nM
CN[C@H]1CC[C@@](CCOc2cc(F)c(S(=O)(=O)Nc3ncns3)cc2F)(c2ccccc2)CC1 | > 30000 nM |  | 
N[C@H]1CC[C@](CCOc2cc(F)c(S(=O)(=O)Nc3ncns3)cc2Cl)(c2ccccc2)CC1 | > 30000 nM |  | 
O=S(=O)(Nc1ncns1)c1cc(Cl)c(NCCC2CCCCN2)cc1F (racemic) |  | 15 nM | 
C[C@]1(CCOc2cc(F)c(S(=O)(=O)Nc3ncns3)cc2F)CC[C@H](N)CC1 | > 30000 nM | 383 nM | 
O=S(=O)(Nc1ncns1)c1cc(F)c(OCC[C@]2(c3ccccc3)CC[C@@H](NC3CC3)CC2)cc1F | > 30000 nM |  | 
O=S(=O)(Nc1ncns1)c1cc(F)c(OCC[C@]2(c3ccccc3)CC[C@H](NC3CC3)CC2)cc1F | > 30000 nM |  | 
O=S(=O)(Nc1nccs1)c1cc(Cl)c(NCCC2CCNC2)cc1F (racemic) | > 30000 nM | 14 nM | 
O=S(=O)(Nc1nccs1)c1cc(Cl)c(NCC2CNCCO2)cc1F (racemic) | > 30000 nM | 69 nM | IC50 (Cytochrome P450 3A4): 20000 nM
O=S(=O)(Nc1nccs1)c1cc(Cl)c(NC[C@H]2CCCNC2)cc1F | > 30000 nM | 49 nM | IC50 (Cytochrome P450 3A4): 20000 nM
C[C@]1(CCOc2cc(F)c(S(=O)(=O)Nc3ncns3)cc2F)CC[C@@H](N)CC1 | > 30000 nM | 78 nM | 
O=S(=O)(Nc1nccs1)c1cc(Cl)c(NC[C@@H]2CCCN(O)C2)cc1F |  | 207 nM | 
O=S(=O)(Nc1ncns1)c1cc(F)c(OC[C@@H]2CNCC[C@H]2c2ccc(Cl)cc2)cc1F |  | 2 nM | 
O=S(=O)(Nc1nccs1)c1cc(Cl)c(NCC23CCCN2CCC3)cc1F |  |  | Activity (Mus musculus [3]): inactive; Activity (Mus musculus [4]): Active; Cp(f) (Plasma [5]): 1270 nM
N[C@H]1CC[C@@H](CNc2cc(F)c(S(=O)(=O)Nc3nccs3)cc2Cl)CC1 | 1900 nM | 6 nM | IC50 [6]: 4 nM; IC50 [7]: 7.5 nM; IC50 [8]: 12.3 nM; IC50 [9]: 6 nM; Activity (Mus musculus [10]): inactive; fraction unbound [11]: 0.08; Cp(f) (Plasma [12]): 320 nM; IC50 [13]: 9400 nM; Activity (Mus musculus [14]): inactive
O=S(=O)(Nc1nccs1)c1cc(Cl)c(NCCC2CNC2)cc1F | > 30000 nM |  | 

Compound | IC50 [1] | IC50 [2] | also measured
CN1C(C)(C)CC(Nc2cc(F)c(S(=O)(=O)Nc3nccs3)cc2Cl)CC1(C)C | > 30000 nM | 27 nM | IC50 (Cytochrome P450 3A4): 20000 nM; IC50 [6]: 17 nM; IC50 [7]: 30 nM; Papp [15]: 2.3 ×10⁻⁶ cm/s; Papp [16]: 24.1 ×10⁻⁶ cm/s; fraction unbound [11]: 0.23; concentration at 1.25 h [17]: 1100 nM; Cp(f) (Plasma [18]): 280 nM; concentration at 1.25 h [19]: 1500 nM
CN[C@H]1CC[C@](CCOc2cc(F)c(S(=O)(=O)Nc3ncns3)cc2F)(c2ccccc2)CC1 | > 30000 nM |  | 
N[C@H]1CC[C@](CCOc2cc(F)c(S(=O)(=O)Nc3ncns3)cc2F)(c2ccc(Cl)cc2)CC1 | > 30000 nM |  | 
CN1CCC(CCNc2cc(F)c(S(=O)(=O)Nc3nccs3)cc2Cl)CC1 | > 30000 nM |  | 
O=S(=O)(Nc1nccs1)c1cc(Cl)c(NCC2CNC2)cc1F | > 30000 nM | 339 nM | 
O=S(=O)(Nc1nccs1)c1cc(Cl)c(NCC2(CN3CCCC3)CC2)cc1F | 5100 nM |  | IC50 (Cytochrome P450 3A4): 20000 nM; IC50 [6]: 12 nM; IC50 [7]: 51 nM; Papp [15]: 4.7 ×10⁻⁶ cm/s; Papp [16]: 94.9 ×10⁻⁶ cm/s; fraction unbound [11]: 0.2; concentration at 1.25 h [17]: 1200 nM; Cp(f) (Plasma [18]): 240 nM; concentration at 1.25 h [19]: 1500 nM; Activity (Mus musculus [20]): Active
N[C@H]1CC[C@](CCOc2cc(F)c(S(=O)(=O)Nc3ncns3)cc2F)(c2ccccc2)CC1 | > 30000 nM | 15 nM | 
O=S(=O)(Nc1nccs1)c1cc(Cl)c(NC[C@@H]2CCCNC2)cc1F |  | 57 nM | IC50 (Cytochrome P450 3A4): 20000 nM
O=S(=O)(Nc1ncns1)c1cc(F)c(OCCC2(c3ccc(Cl)cc3)CCNCC2)cc1F |  | 78 nM | 
O=S(=O)(Nc1ncns1)c1cc(F)c(OCC2(c3ccc(Cl)cc3)CCNCC2)cc1F |  | 900 nM | 
CN1CCCC(CNc2cc(F)c(S(=O)(=O)Nc3nccs3)cc2Cl)C1 (racemic) | > 30000 nM | 264 nM | 
N[C@H]1CC[C@@](CCNc2cc(F)c(S(=O)(=O)Nc3nccs3)cc2Cl)(c2ccccc2)CC1 | > 30000 nM |  | IC50 (Cytochrome P450 3A4): 9800 nM
CC(=O)N1CCCC(CNc2cc(F)c(S(=O)(=O)Nc3nccs3)cc2Cl)C1 (racemic) | > 30000 nM | 324 nM | 
N[C@H]1CC[C@@](CCOc2cc(F)c(S(=O)(=O)Nc3ncns3)cc2F)(c2ccc(Cl)cc2)CC1 | > 30000 nM |  | 
N[C@H]1CC[C@@H](CCNc2cc(F)c(S(=O)(=O)Nc3nccs3)cc2Cl)CC1 | 4900 nM |  | 
N[C@H]1CC[C@@](CCOc2cc(F)c(S(=O)(=O)Nc3ncns3)cc2F)(c2ccccc2)CC1 | > 30000 nM | 473 nM | 
O=S(=O)(Nc1nccs1)c1cc(Cl)c(NCCC2CCNCC2)cc1F | > 30000 nM |  | 
N[C@H]1CC[C@@H](CNc2cc(F)c(S(=O)(=O)Nc3ncns3)cc2Cl)CC1 | 2600 nM |  | IC50 (Cytochrome P450 3A4): 2300 nM
